Laboratory results from the M2OR odorant receptor database.
Numbering of substitutions follows the chain as printed.

Experiments:
Settings in all cases: stereoisomer not certain
[1] = biological target: T1, OR10R2 (Homo sapiens) (UniProt Q8NGX6)
T1 sequence (whole entry): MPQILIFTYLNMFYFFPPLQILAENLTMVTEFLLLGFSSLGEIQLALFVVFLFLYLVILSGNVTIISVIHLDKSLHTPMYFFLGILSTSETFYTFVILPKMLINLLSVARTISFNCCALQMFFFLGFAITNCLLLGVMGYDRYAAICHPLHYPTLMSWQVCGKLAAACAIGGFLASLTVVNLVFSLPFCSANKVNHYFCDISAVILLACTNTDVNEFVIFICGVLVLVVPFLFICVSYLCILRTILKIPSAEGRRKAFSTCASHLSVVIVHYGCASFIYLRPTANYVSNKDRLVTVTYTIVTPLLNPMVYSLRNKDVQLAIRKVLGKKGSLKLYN
Outline: (§1)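 Whether a receptor–molecule pair is responsive (active) rests on the original authors' judgment that its measured signal was statistically different from baseline. Pairs without that judgment are non-responsive (inactive). Sources used varied assay methods, commonly transient luciferase assays in mammalian cell lines.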

[2] = biological target: T2, OR10S1 (Homo sapiens) (UniProt Q8NGN2)
T2 sequence (whole entry): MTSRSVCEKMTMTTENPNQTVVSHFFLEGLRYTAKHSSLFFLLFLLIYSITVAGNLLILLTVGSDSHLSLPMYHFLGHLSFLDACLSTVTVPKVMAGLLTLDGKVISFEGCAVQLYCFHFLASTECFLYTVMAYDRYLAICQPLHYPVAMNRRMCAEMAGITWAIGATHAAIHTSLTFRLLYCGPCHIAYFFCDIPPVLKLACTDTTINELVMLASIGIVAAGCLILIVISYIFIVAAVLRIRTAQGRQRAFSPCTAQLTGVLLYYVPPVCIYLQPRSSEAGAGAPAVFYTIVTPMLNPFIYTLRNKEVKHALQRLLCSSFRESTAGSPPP
Outline: as §1

[3] = biological target: T3, OR10T2 (Homo sapiens) (UniProt Q8NGX3)
T3 sequence (whole entry): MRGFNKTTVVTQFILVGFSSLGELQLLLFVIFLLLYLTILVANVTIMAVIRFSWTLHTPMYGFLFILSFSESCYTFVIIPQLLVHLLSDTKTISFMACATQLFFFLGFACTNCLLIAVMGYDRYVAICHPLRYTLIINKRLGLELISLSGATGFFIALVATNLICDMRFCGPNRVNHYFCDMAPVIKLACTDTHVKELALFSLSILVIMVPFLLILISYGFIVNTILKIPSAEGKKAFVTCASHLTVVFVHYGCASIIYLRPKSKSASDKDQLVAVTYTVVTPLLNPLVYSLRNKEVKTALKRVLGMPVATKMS
Outline: as §1

[4] = biological target: T4, OR10V1 (Homo sapiens) (UniProt Q8NGI7)
T4 sequence (whole entry): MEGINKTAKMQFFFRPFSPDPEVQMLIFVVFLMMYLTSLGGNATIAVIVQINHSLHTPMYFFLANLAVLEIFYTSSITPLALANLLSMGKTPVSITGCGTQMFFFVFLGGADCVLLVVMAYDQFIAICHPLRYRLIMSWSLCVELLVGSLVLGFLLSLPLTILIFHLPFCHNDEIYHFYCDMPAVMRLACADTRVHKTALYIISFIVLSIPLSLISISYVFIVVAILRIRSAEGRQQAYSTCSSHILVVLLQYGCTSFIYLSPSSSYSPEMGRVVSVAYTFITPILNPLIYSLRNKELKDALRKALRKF
Outline: as §1

[5] = biological target: T5, OR10W1 (Homo sapiens) (UniProt Q8NGF6)
T5 sequence (whole entry): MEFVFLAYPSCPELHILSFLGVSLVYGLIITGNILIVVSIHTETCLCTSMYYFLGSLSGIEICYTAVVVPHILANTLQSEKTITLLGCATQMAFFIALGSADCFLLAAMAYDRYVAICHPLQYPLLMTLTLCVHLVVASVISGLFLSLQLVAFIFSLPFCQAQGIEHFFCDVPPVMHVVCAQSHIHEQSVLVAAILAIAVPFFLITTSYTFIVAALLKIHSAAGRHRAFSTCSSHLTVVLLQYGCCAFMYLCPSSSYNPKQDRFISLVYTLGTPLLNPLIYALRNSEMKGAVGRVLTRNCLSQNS
Outline: as §1

[6] = biological target: T6, OR10X1 (Homo sapiens) (UniProt Q8NGY0)
T6 sequence (whole entry): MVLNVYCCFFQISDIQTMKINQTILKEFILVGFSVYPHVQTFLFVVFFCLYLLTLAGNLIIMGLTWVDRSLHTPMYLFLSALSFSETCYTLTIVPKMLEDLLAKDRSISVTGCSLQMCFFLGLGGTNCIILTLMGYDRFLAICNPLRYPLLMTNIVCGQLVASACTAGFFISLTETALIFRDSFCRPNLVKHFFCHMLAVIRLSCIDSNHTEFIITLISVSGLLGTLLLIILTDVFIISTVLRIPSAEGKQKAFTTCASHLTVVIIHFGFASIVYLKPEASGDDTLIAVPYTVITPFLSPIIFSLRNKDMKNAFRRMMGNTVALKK
Outline: as §1

[7] = biological target: T7, OR10Z1 (Homo sapiens) (UniProt Q8NGY1)
T7 sequence (whole entry): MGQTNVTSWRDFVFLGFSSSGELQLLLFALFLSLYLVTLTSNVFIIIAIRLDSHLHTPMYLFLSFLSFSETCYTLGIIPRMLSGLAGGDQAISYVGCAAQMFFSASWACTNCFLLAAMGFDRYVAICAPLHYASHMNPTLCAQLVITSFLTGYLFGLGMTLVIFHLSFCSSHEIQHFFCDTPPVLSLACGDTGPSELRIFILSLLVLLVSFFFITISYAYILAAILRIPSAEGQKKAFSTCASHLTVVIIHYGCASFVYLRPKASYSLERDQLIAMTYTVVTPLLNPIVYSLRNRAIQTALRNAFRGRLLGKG
Outline: as §1

[8] = biological target: T8, OR11A1 (Homo sapiens) (UniProt Q9GZK7)
T8 sequence (whole entry): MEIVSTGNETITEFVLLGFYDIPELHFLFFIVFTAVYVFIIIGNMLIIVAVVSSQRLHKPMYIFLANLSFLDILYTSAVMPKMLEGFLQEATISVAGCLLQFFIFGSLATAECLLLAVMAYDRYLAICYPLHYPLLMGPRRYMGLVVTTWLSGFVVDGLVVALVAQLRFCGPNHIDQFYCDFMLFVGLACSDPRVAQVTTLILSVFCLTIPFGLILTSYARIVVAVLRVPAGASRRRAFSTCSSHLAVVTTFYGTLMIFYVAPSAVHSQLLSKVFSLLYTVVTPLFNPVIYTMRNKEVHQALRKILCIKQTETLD
Outline: as §1

[9] = biological target: T9, OR11G2 (Homo sapiens) (UniProt Q8NGC1)
T9 sequence (whole entry): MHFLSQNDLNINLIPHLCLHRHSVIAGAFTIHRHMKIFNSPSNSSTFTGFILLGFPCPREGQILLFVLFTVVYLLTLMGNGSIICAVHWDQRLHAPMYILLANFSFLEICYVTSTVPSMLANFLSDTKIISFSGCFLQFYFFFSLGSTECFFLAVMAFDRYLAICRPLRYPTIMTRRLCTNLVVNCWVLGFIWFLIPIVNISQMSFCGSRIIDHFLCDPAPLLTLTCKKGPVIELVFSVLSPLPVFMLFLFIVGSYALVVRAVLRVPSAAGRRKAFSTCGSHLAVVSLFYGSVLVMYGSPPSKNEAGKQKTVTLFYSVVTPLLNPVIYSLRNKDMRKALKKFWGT
Outline: as §1

[10] = biological target: T10, OR11H1 (Homo sapiens) (UniProt Q8NG94)
T10 sequence (whole entry): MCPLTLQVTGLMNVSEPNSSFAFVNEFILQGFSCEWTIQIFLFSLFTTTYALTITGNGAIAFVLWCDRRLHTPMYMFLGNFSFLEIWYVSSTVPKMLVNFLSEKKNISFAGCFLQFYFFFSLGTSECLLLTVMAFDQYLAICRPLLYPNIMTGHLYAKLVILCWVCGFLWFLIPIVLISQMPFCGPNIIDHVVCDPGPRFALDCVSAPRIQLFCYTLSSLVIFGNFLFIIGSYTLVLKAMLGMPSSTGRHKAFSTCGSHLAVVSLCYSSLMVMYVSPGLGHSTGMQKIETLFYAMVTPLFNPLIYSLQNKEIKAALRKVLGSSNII
Outline: as §1

[11] = biological target: T11, OR11H2 (Homo sapiens) (UniProt Q8NH07)
T11 sequence (whole entry): T10 sequence (whole entry) with Q7H, T49I, M181K, R199L, M240V, S269P
Outline: as §1

[12] = biological target: T12, OR11H4 (Homo sapiens) (UniProt Q8NGC9)
T12 sequence (whole entry): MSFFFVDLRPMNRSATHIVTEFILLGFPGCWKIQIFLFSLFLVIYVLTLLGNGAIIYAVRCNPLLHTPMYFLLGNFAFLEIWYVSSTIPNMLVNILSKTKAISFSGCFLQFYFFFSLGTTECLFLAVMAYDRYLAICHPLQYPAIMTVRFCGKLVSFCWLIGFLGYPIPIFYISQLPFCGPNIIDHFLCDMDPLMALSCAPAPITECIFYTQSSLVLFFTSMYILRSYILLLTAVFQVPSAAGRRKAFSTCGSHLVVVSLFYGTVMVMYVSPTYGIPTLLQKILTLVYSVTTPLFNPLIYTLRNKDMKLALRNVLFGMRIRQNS
Outline: as §1

[13] = biological target: T13, OR11H6 (Homo sapiens) (UniProt Q8NGC7)
T13 sequence (whole entry): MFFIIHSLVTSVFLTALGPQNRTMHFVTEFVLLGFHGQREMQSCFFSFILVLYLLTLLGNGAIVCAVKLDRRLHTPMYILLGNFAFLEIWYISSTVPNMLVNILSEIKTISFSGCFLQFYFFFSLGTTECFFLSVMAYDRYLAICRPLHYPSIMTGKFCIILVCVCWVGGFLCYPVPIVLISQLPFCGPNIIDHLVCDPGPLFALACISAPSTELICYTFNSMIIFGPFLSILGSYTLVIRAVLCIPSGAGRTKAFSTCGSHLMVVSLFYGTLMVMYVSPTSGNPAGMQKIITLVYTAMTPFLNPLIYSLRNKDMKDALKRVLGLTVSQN
Outline: as §1

[14] = biological target: T14, OR11L1 (Homo sapiens) (UniProt Q8NGX0)
T14 sequence (whole entry): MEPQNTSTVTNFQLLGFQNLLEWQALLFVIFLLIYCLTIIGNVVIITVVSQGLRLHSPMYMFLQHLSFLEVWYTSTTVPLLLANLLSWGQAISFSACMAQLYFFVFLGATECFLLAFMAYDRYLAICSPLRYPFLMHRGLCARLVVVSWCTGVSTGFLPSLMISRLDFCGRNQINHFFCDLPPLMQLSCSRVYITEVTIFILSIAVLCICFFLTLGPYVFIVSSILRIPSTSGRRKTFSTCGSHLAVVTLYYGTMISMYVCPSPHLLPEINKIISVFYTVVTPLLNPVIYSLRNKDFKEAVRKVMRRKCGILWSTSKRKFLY
Outline: as §1

[15] = biological target: T15, OR12D2 (Homo sapiens) (UniProt P58182)
T15 sequence (whole entry): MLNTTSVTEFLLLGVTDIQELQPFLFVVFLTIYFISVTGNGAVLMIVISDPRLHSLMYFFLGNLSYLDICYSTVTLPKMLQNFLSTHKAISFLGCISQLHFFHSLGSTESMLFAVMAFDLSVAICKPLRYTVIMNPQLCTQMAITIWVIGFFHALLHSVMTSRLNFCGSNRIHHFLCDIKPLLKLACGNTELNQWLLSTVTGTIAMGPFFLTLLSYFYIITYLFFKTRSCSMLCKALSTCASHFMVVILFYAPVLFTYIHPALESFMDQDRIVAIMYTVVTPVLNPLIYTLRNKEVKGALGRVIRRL
Outline: as §1

[16] = biological target: T16, OR12D3 (Homo sapiens) (UniProt Q9UGF7)
T16 sequence (whole entry): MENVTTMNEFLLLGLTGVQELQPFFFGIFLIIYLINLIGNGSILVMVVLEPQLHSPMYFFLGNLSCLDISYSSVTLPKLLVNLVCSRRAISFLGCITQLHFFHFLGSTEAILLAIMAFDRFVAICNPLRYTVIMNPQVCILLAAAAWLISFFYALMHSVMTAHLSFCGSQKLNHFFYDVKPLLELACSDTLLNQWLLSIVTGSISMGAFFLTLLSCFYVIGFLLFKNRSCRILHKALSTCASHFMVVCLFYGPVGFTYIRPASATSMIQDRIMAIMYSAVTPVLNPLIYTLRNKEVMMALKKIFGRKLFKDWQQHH
Outline: as §1

[17] = biological target: T17, OR13A1 (Homo sapiens) (UniProt Q8NGR1)
T17 sequence (whole entry): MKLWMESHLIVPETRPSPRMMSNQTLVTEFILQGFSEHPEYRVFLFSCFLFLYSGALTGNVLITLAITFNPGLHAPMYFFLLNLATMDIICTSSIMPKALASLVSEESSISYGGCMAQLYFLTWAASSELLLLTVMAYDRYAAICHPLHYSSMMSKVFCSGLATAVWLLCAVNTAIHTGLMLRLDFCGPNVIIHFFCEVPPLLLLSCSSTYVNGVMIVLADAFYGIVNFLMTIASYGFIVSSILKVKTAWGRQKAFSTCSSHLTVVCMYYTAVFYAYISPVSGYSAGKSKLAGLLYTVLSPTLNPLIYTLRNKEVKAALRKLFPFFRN
Outline: as §1

[18] = biological target: T18, OR11H12 (Homo sapiens) (UniProt B2RN74)
T18 sequence (whole entry): T10 sequence (whole entry) with S33T, R68W, Y156C, M240V
Outline: as §1

Measured: odorant receptor agonist call;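 note: active if original authors judged signal statistically different from baseline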

CC(CO)CS (configuration not stated)
inactive: [1] | [2] | [3] | [4] | [5] | [6] | [7] | [8] | [9] | [10] | [11] | [12] | [13] | [14] | [15] | [16] | [17]

CC1=C(O)C(=O)C(C)O1 (configuration not stated)
inactive: [1] | [2] | [3] | [4] | [5] | [6] | [7] | [8] | [9] | [10] | [18] | [11] | [12] | [13] | [14] | [15] | [16] | [17]

CCCCCCCCCCCC(=O)OC
inactive: [2]

CC1=CCC2CC1C2(C)C (configuration not stated)
inactive: [2]
